Publication PMC10125367 (ACS Bio & Med Chem Au, 2022)
Blank lines part the entries; values can stand above or below the compound they belong to.

Columns and labels:
SOS = conditions: read-out: IC50 in vitro; inhibits SOS; ref 20 Kessler, et al.; cited from earlier work
Raf = conditions: read-out: IC50 in vitro; inhibits Raf; ref 20 Kessler, et al.; cited from earlier work
MDR1-MDCK cell monolayer = test: Permeability and efflux in MDR1-MDCK cell monolayer system; format: in vitro ADME; conditions: corrected for cell volume on donor side
MDR1 (P-gp) = test: as above; format: in vitro ADME; conditions: dog
MDR1 = test: as above; format: in vitro ADME; conditions: dog, MDCK-MDR1
GDP-KRAS(Q61H) = GDP-KRAS(Q61H) (Homo sapiens, UniProt P01116, Q61H); test: Isothermal titration calorimetry; format: binding
KRAS(WT) [1] = target: T1, KRAS(WT) (Homo sapiens, UniProt P01116); test: Microscale thermophoresis; format: binding; conditions: Kd from MST, GDP-bound KRAS(WT)
NRAS = NRAS (Homo sapiens, UniProt P01111); test: Thermal shift assay; format: binding; conditions: 50 μM compound
Sequence of NRAS (P01111 whole entry): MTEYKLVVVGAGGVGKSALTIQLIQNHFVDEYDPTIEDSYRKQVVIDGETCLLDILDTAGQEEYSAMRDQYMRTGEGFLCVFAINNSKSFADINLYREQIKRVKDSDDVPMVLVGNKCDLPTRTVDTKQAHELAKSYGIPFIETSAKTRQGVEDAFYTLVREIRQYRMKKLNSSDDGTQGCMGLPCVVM

KRAS(WT) [2] = target: T1, KRAS(WT); test: Intrinsic GDP/GTP nucleotide exchange; format: biochemical
In short: (§1)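 Recombinant KRAS(WT), BODIPY-GTP (BGTP) and, for SOS-mediated exchange, SOS are each at 0.5 μM. Buffer is 25 mM Tris Cl pH 7.5, 50 mM NaCl, 10 mM MgCl2, with test compound at 0–50 μM. Fluorescence rise on BGTP binding is normalised to the 60 s and KRAS-alone maximum values. Rates come from linear (intrinsic) or single-exponential (SOS) fits, and EC50 from fitting rate versus concentration.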

HRAS = HRAS (Homo sapiens, UniProt P01112); test: Thermal shift assay; format: binding; conditions: 50 μM compound
Sequence of HRAS (P01112 whole entry): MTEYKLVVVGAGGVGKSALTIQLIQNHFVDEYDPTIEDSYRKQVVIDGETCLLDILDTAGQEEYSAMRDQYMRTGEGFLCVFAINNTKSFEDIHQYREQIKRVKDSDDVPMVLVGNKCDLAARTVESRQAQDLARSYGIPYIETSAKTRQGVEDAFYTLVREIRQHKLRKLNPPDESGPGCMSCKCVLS

KRAS(WT) [3] = target: T1, KRAS(WT); test: Intrinsic fluorescence; format: binding; conditions: 0 to 50 µM ligand, 2 µM KRAS; qualitative
GDP-KRAS(G12D) = GDP-KRAS(G12D) (Homo sapiens, UniProt P01116, G12D); test: Isothermal titration calorimetry; format: binding
KRAS(Q61H) = KRAS(Q61H) (Homo sapiens, UniProt P01116, Q61H); test: Microscale thermophoresis; format: binding
KRAS = KRAS (Homo sapiens, UniProt P01116); test: Intrinsic nucleotide release; format: biochemical; conditions: 50 µM ligand, 100 µM GTP
GDP-KRAS(G12C) = GDP-KRAS(G12C) (Homo sapiens, UniProt P01116, G12C); test: Isothermal titration calorimetry; format: binding
[4] = test system: BHK cells expressing GFP-tagged KRAS(G12D); test: Cell signaling assay; format: cell-based, baby hamster
In short: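 Whole-cell lysates were immunoblotted for phospho-c-Raf, phospho-ERK and phospho-AKT, with vinculin as loading control. Levels were quantified relative to DMSO, averaged from three independent experiments and compared by unpaired Student's t test.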

KRAS with SOS = KRAS with SOS (Homo sapiens, UniProt P01116); test: SOS-mediated nucleotide release; format: biochemical; conditions: 50 µM ligand, 100 µM GTP, 0.5 µM SOS
Microsomal stability [5] = format: in vitro ADME; conditions: mouse, microsomes
[6] = test system: cancer cells expressing various mutants of KRAS; test: Cell proliferation, summary; format: cell-based
KRAS(G12D) [7] = target: T2, KRAS(G12D) (Homo sapiens, UniProt P01116, G12D); test: Intrinsic fluorescence; format: binding; conditions: 0 to 50 µM ligand, 2 µM KRAS; qualitative
Microsomal stability [8] = format: in vitro ADME; conditions: rat, microsomes
KRAS(G12C) = KRAS(G12C) (Homo sapiens, UniProt P01116, G12C); test: Microscale thermophoresis; format: binding
KRAS(WT) with SOS = KRAS(WT) with SOS (Homo sapiens, UniProt P01116); test: SOS-mediated GDP/GTP nucleotide exchange; format: biochemical
In short: as §1

[9] = target: KRAS(G12D)-RafRBD interaction (Homo sapiens, UniProt P01116, G12D); test: RBD pull-down assay in BHK cell lysates; format: cell-based, baby hamster; conditions: lysates treated with 10 μM or more, 1 h
In short: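 GTP-bound GFP-KRAS(G12D) and endogenous RAS were pulled down with GST-c-Raf RBD and detected by western blot, with total GFP-KRAS(G12D) and total RAS as loading controls. Signals were normalised to DMSO and averaged over three independent experiments, with unpaired Student's t test.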

[10] = test system: MIAPaCa-2 xenograft tumor; test: MIAPaCa-2 subcutaneous xenograft tumor model; format: in vivo, mouse; conditions: 5 mg/kg IP
In short: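 Nude mice received MIAPaCa-2 cells subcutaneously in the hind flank and were split after 3 days into groups of equal mean tumour volume (8 vehicle, 7 treated). Dosing was 5 mg/kg test compound in corn oil, or DMSO in corn oil, intraperitoneally 5 days/week. Caliper volumes, (length × width²)/2, were taken twice weekly and body weights weekly. Tumour lysates were blotted for p-ERK, total ERK and GAPDH.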

GDP-KRAS(WT) = GDP-KRAS(WT) (Homo sapiens, UniProt P01116); test: Isothermal titration calorimetry; format: binding; conditions: Kd from ITC, GDP-bound KRAS(WT), 25 °C
KRAS(G12D) [11] = target: T2, KRAS(G12D); test: Microscale thermophoresis; format: binding; conditions: Kd from MST, GDP-bound KRAS(G12D)
GDP-KRAS(G13D) = GDP-KRAS(G13D) (Homo sapiens, UniProt P01116, G13D); test: Isothermal titration calorimetry; format: binding
Microsomal stability [12] = format: in vitro ADME; conditions: human, microsomes
[13] = MDCK-MDR1, Papparent efflux ratio (ER)

SMILES: Cn1cnc(Cn2ccc3ccc(CNCc4[nH]c5ccccc5c4[C@H]4NC(=O)c5ccc(O)cc54)cc32)c1 [BI-2852]
IC50 (SOS): 0.5 to 0.7 µM
IC50 (Raf): 0.5 to 0.7 µM

Pexact, A > B (MDR1-MDCK cell monolayer): 1.436 ×10⁻⁶ cm/s
Pexact, B > A (MDR1-MDCK cell monolayer): 24.325 ×10⁻⁶ cm/s
efflux ratio (MDR1 (P-gp); [13]): 10.3
efflux ratio (MDR1 (P-gp); MDCK-MDR1, Pexact efflux ratio): 16.9
Papp A→B (MDR1): 1.65 ×10⁻⁶ cm/s
Papp B→A (MDR1): 17.1 ×10⁻⁶ cm/s
SMILES: CC(C)CN(C[C@@H](O)[C@H](Cc1ccccc1)NC(=O)O[C@H]1CCOC1)S(=O)(=O)c1ccc(N)cc1 [amprenavir]

Pexact, A > B (MDR1-MDCK cell monolayer): 39.979 ×10⁻⁶ cm/s
Pexact, B > A (MDR1-MDCK cell monolayer): 20.715 ×10⁻⁶ cm/s
efflux ratio (MDR1 (P-gp); [13]): 0.48
efflux ratio (MDR1 (P-gp); MDCK-MDR1, Pexact efflux ratio): 0.52
Papp A→B (MDR1): 31.2 ×10⁻⁶ cm/s
Papp B→A (MDR1): 15 ×10⁻⁶ cm/s
SMILES: CC(C)NCC(O)COc1cccc2ccccc12 (centres unmarked) [propranolol]

SMILES: O=C(O)c1cc(NC(=O)C2CC2c2ccccc2)ccc1O (centres unmarked) [ACA-14, 2-hydroxy-5-{[(2-phenylcyclopropyl)carbonyl]amino} benzoic acid]
Kd (GDP-KRAS(Q61H)): 1.04 µM
Kd (KRAS(WT) [1]): 4.5 ± 1.5 µM
Change in melting temperature (Tm) (NRAS): no measurable change
EC50 (KRAS(WT) [2]): 3.8 ± 0.6 µM
Change in melting temperature (Tm) (HRAS): no measurable change
Change in intrinsic fluorescence of the compound on mixing with protein (KRAS(WT) [3]): concentration-dependent changes
Kd (GDP-KRAS(G12D)): 45.9 µM
Kd (KRAS(Q61H)): 0.02 ± 0.01 µM
Effect on rate of intrinsic GDP release (KRAS): lack of effect
Kd (GDP-KRAS(G12C)): 11.8 µM
Concentration required to inhibit MAPK signaling [4]: > 20 µM
Level of phosphorylated ERK (p-ERK) ([4]; 3 h, serum-starved): significantly reduced
Level of phosphorylated c-Raf (p-cRaf) ([4]; 3 h, serum-starved): significantly reduced
p-AKT level ([4]; 3 h, serum-starved, concentration range tested): little effect
Effect on rate of SOS-mediated GDP release (KRAS with SOS): lack of effect
Intrinsic clearance (Microsomal stability [5]): < 0.3 mL/min/g
half-life (Microsomal stability [5]): > 3 h
Concentration required to inhibit proliferation [6]: > 20 µM
Change in intrinsic fluorescence of the compound on mixing with protein (KRAS(G12D) [7]): concentration-dependent changes
Intrinsic clearance (Microsomal stability [8]): < 0.3 mL/min/g
half-life (Microsomal stability [8]): > 3 h
Kd (KRAS(G12C)): 0.34 ± 0.07 µM
EC50 (KRAS(WT) with SOS): 2.1 ± 0.4 µM
Level of GFP-tagged GTP-KRAS(G12D) pulled down by c-Raf RBD [9]: significantly reduced
Level of endogenous RAS pulled down by c-Raf RBD [9]: significantly reduced
Weight gain of treated mice ([10]; nude mice, 5 days per week): did not affect weight gain
Tumor growth ([10]; nude mice, 5 days per week, maintained until day 20): small but statistically significant reduction
ERK activation within tumors (p-ERK western blot) ([10]; tumor lysates): small but significant reduction
Kd (GDP-KRAS(WT)): 1.1 µM
Kd (KRAS(G12D) [11]): > 50 µM
Kd (GDP-KRAS(G13D)): 34.1 µM
Pexact, A > B (MDR1-MDCK cell monolayer): 5.355 ×10⁻⁶ cm/s
Pexact, B > A (MDR1-MDCK cell monolayer): 3.833 ×10⁻⁶ cm/s
efflux ratio (MDR1 (P-gp); [13]): 0.65
efflux ratio (MDR1 (P-gp); MDCK-MDR1, Pexact efflux ratio): 0.72
Papp A→B (MDR1): 5.42 ×10⁻⁶ cm/s
Papp B→A (MDR1): 3.51 ×10⁻⁶ cm/s
Intrinsic clearance (Microsomal stability [12]): < 0.3 mL/min/g
half-life (Microsomal stability [12]): > 3 h
